In experiment [1] the target is TGF-beta receptor type-1 (Homo sapiens) (UniProt P36897). As to the kind of experiment: Inhibition of wild-type human partial length TGFBR1 (D179 to M503 residues) expressed in Escherichia coli BL21 assessed as residual activity at 1000 nM after 30 mins by Kinomescan method relative to control.
The target in experiment [2] is Homeodomain-interacting protein kinase 3 (Homo sapiens) (UniProt Q9H422). Description: Inhibition of wild-type human partial length HIPK3 (M153 to N562 residues) expressed in HEK293 cells assessed as residual activity at 1000 nM after 30 mins by Kinomescan method relative to control. Format: cell-based.
Sequence of Homeodomain-interacting protein kinase 3 (Homo sapiens) (Q9H422 whole entry, looked up, the tested form may be a part): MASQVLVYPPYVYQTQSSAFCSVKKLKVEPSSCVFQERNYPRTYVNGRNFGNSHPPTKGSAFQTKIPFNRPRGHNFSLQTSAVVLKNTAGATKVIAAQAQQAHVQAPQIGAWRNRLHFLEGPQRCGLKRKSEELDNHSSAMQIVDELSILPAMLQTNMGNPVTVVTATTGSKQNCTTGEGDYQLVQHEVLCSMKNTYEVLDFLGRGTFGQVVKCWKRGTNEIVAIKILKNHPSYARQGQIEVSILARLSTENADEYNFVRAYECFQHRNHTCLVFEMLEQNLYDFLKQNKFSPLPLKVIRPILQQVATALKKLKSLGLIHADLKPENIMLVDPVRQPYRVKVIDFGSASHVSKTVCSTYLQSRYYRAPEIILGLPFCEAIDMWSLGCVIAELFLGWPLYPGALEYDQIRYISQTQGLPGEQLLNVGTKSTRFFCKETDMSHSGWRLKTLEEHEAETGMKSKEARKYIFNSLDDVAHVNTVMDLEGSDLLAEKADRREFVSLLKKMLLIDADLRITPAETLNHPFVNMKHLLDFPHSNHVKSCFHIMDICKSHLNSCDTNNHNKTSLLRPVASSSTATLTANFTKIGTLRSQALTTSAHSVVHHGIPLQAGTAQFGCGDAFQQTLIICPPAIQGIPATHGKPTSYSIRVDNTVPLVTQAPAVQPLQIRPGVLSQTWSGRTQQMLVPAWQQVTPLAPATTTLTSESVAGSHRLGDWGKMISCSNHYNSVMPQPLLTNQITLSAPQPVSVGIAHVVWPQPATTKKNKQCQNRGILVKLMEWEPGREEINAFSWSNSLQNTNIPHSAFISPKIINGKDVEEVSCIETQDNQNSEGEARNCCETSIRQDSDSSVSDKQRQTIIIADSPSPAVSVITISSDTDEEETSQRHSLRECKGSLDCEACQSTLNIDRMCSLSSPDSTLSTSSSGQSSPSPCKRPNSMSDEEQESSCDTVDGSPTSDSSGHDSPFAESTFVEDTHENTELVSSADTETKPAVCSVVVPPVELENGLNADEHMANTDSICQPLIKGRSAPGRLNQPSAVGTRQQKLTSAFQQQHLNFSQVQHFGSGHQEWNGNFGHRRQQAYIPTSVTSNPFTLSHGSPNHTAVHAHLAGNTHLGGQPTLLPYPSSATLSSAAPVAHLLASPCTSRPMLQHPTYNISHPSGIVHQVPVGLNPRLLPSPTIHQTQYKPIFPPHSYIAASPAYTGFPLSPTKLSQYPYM
In experiment [3] the target is Myosin-IIIa (Homo sapiens) (UniProt Q8NEV4). As to the kind of experiment: Inhibition of wild-type human partial length MYO3A (M1 to K338 residues) expressed in Escherichia coli BL21 assessed as residual activity at 1000 nM after 30 mins by Kinomescan method relative to control.
Sequence of Myosin-IIIa (Homo sapiens) (Q8NEV4 whole entry, the tested form may be a part): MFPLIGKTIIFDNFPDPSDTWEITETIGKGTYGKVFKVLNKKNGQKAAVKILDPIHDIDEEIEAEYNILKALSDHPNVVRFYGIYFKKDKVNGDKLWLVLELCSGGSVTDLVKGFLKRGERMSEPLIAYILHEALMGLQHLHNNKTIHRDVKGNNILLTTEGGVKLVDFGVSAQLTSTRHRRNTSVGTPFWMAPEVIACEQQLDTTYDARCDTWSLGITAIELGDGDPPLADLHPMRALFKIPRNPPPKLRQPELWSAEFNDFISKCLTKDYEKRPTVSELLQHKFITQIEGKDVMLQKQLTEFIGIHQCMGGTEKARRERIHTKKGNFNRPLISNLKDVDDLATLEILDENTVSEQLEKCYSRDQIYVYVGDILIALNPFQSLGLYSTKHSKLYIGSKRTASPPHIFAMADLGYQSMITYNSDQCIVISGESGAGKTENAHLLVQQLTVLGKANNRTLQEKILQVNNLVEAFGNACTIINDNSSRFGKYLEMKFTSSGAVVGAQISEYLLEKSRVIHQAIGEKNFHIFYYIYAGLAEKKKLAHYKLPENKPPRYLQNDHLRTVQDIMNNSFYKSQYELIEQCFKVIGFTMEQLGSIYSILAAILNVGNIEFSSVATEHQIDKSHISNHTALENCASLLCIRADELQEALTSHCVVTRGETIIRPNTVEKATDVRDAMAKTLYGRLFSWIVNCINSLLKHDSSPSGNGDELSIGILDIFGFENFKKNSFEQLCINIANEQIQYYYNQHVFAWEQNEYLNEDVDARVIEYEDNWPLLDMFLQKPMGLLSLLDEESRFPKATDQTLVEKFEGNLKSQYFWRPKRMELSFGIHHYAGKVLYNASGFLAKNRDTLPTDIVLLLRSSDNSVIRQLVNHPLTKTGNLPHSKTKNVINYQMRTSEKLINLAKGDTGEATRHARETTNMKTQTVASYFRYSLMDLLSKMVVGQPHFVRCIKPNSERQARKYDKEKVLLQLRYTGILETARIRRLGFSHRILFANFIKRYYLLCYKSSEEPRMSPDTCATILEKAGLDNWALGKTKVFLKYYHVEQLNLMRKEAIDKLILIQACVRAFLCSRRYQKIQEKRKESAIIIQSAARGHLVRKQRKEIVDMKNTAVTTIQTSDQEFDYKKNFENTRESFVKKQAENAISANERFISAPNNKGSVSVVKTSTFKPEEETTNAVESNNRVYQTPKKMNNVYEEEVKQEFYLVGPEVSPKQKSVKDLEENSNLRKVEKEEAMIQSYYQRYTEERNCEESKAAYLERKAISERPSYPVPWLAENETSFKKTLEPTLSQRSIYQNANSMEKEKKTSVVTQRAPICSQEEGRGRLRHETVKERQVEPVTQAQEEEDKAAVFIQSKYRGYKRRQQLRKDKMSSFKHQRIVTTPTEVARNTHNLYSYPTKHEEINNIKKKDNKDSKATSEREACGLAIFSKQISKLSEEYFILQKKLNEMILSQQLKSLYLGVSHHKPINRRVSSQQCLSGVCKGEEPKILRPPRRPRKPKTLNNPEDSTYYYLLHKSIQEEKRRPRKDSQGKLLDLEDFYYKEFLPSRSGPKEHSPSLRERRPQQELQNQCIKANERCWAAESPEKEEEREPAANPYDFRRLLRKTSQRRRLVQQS
The subject of experiment [4] is Tyrosine-protein kinase ABL1 (Homo sapiens), P00519 [E255K]. As to the kind of experiment: Inhibition of human phosphorylated ABL1 E255K mutant (S229 to K512 residues) expressed in HEK293 cells assessed as residual activity at 1000 nM after 30 mins by Kinomescan method relative to control. Format: cell-based. An outline of the steps: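 Single-point screen at a fixed 1 µM, run within a 456-kinase DiscoveRx KINOMEscan panel. Each kinase's read-out is Percent Control, i.e. signal relative to a control without compound. Hits were scored by a Percent Control < 35 cut-off, and an S(35) selectivity score was calculated across the non-mutant kinases.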

Experiment [5] deals with Mitogen-activated protein kinase 9 (Homo sapiens) (UniProt P45984). As to the kind of experiment: Inhibition of wild-type human full length JNK2 (M1 to Q382 residues) expressed in HEK293 cells assessed as residual activity at 1000 nM after 30 mins by Kinomescan method relative to control. Format: cell-based. Summed up:
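Single-concentration screen at 1 µM across a 456-kinase KINOMEscan panel. The read-out is Percent Control for each kinase.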

Molecules are shown by their SMILES.

Sequence of Mitogen-activated protein kinase 9 (Homo sapiens) (P45984 whole entry, looked up, the tested form may be a part): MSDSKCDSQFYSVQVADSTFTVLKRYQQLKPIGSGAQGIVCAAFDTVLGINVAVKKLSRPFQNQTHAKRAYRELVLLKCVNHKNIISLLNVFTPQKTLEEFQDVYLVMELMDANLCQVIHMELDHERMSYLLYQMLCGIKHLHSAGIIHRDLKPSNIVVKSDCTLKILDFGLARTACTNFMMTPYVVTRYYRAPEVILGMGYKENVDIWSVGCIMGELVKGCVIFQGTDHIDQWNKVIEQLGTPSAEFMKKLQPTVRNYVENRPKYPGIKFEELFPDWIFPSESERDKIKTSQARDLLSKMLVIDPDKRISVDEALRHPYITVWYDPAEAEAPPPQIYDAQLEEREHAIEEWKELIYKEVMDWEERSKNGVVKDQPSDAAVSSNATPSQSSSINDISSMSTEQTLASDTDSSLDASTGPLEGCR
Sequence of Tyrosine-protein kinase ABL1 (Homo sapiens), P00519 [E255K] (P00519 whole entry E255K, the tested form may be a part): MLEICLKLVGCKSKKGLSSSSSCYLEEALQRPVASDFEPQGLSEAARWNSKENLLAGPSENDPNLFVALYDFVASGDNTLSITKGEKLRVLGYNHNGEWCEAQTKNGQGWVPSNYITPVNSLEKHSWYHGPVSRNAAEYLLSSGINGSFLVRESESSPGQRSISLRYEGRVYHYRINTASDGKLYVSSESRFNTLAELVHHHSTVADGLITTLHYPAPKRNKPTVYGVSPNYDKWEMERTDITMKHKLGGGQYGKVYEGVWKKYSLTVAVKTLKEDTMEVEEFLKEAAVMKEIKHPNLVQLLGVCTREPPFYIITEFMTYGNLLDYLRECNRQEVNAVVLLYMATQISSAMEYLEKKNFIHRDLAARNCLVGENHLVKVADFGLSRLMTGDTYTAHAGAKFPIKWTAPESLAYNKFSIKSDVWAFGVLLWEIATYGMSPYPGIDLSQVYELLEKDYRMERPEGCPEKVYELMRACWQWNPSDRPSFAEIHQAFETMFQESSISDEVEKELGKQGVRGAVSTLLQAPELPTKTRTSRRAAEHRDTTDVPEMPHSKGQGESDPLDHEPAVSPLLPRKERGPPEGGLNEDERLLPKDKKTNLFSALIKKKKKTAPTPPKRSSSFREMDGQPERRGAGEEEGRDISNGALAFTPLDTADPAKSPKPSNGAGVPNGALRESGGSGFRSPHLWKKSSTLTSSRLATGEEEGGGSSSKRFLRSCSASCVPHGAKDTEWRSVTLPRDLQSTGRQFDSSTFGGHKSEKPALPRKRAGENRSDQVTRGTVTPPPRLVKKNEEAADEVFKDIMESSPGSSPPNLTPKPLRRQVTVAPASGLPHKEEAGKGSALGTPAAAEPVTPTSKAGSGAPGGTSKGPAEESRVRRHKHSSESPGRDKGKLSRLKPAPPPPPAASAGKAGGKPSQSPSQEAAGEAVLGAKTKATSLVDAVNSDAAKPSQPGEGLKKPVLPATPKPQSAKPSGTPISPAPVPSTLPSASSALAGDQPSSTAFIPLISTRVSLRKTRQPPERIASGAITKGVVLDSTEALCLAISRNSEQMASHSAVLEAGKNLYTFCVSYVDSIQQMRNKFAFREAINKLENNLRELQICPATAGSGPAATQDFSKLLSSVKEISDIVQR
Sequence of TGF-beta receptor type-1 (Homo sapiens) (P36897 whole entry, the tested form may be a part): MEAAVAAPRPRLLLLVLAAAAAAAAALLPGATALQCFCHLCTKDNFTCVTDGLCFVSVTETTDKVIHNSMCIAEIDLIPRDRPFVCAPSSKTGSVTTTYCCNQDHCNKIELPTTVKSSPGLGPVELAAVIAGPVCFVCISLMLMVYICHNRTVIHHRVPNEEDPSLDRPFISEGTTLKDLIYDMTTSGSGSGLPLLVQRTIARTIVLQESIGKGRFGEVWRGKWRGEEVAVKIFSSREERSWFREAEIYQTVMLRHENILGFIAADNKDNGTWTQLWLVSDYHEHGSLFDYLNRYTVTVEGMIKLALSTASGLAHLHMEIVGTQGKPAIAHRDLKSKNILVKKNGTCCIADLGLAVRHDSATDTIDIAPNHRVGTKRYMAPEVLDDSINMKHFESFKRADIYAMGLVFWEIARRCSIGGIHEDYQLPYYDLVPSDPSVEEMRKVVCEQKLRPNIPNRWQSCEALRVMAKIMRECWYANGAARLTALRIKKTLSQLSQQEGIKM

`COc1cc(OC)c(Cl)c(N2Cc3cnc(Nc4ccc(F)cc4)nc3N(C3CCN(C(=O)/C=C/CN(C)C)CC3)C2=O)c1Cl`: the Activity in experiment [1] stood at 95%; in experiment [2] it was 100%; in experiment [3], 96%; in experiment [4], 48%; in experiment [5], 92%.

Source of the values: ChEMBL document CHEMBL4043093, “2-Oxo-3, 4-dihydropyrimido[4, 5-d]pyrimidinyl derivatives as new irreversible pan fibroblast growth factor receptor (FGFR) inhibitors” (Eur J Med Chem, 2017).
